Test [1] concerns Mus musculus. The experiment in a line: Antinociceptive activity in sc dosed kappa opioid receptor antagonist nor-BNI treated mouse assessed as inhibition of acetic acid-induced writhing administered 15 mins before acetic acid challenge. The format is functional, organism-based. For orientation: In writhing tests, fewer writhes than in controls are read as antinociception.
The test system of test [2] is Mus musculus. The test is described as follows: Antinociceptive activity in po dosed mouse assessed as inhibition of acetic acid-induced writhing administered 15 mins before acetic acid challenge. The format is functional. The essentials:
(§1)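 Male mice (5 weeks old) received test compound sc into the rostral back or po, 15 min before ip 0.6% aqueous acetic acid (0.1 mL/10 g). Writhes were counted over 10 min, starting 10 min after the acid. […] The po/sc ED50 ratio was calculated.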

Test [3] relates to Mus musculus. The experiment in a line: Inhibition of acetic acid-induced writhing in sc dosed mouse up to 180 mins administered 15 mins before acetic acid challenge. The format is functional, organism-based.
Test [4] deals with Mus musculus. The test is described as follows: Antinociceptive activity in sc dosed delta opioid receptor antagonist […] treated mouse assessed as inhibition of acetic acid-induced writhing administered 15 mins before acetic acid challenge. It is filed as functional, organism-based.
Test [5] concerns Mus musculus. The test is described as follows: Antinociceptive activity in sc dosed mu opioid receptor antagonist naloxone treated mouse assessed as inhibition of acetic acid-induced writhing administered 15 mins before acetic acid challenge. The format is functional, organism-based.
Test [6] addresses Kappa-type opioid receptor (Mus musculus) (UniProt P33534). The experiment in a line: Agonist activity at kappa opioid receptor in ddy mouse vas deferens assessed as inhibition of electric stimulation-induced contraction at 1 uM. The format is functional, tissue-based.
The subject of test [7] is Mus musculus. The experiment in a line: Antinociceptive activity in sc dosed mouse assessed as inhibition of acetic acid-induced writhing administered 15 mins before acetic acid challenge. It is filed as functional. The essentials: as §1
The target of test [8] is Mu-type opioid receptor (Mus musculus) (UniProt P42866). The experiment in a line: Equilibrium constant, ratio of IC50 for mu opioid receptor in ddy mouse vas deferens in presence of 30 nM naloxone to IC50 for mu opioid receptor in ddy mouse vas deferens. The essentials:
(§2)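 Electrically stimulated ddY mouse vas deferens was held in Krebs-Henseleit at 37 °C under 95% O2/5% CO2. Tissue was preincubated 20 min with antagonist before the test agonist: naloxone 30 nM (μ), NTI 10 nM (δ), or nor-BNI 10 nM (κ). IC50s were compared with and without antagonist. Ke = [antagonist]/(IC50 ratio − 1).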

Test [9] addresses Delta-type opioid receptor (Mus musculus) (UniProt P32300). The test is described as follows: Equilibrium constant, ratio of IC50 for delta opioid receptor in ddy mouse vas deferens in presence of 10 nM Naltrindole to IC50 for delta opioid receptor in ddy mouse vas deferens. The essentials:
as §2

The target of test [10] is Kappa-type opioid receptor (Mus musculus) (UniProt P33534). The experiment in a line: Equilibrium constant, ratio of IC50 for kappa opioid receptor in ddy mouse vas deferens in presence of 10 nM nor-BNI to IC50 for kappa opioid receptor in ddy mouse vas deferens. The essentials: as §2
For test [11], the target named is Kappa-type opioid receptor (Mus musculus, UniProt P33534). The test is described as follows: Agonist activity at kappa opioid receptor in ddy mouse vas deferens assessed as inhibition of electric stimulation-induced contraction. The format is functional, tissue-based.
Test [12] concerns Mus musculus. The experiment in a line: Antinociceptive activity in mouse assessed as inhibition of acetic acid-induced writhing at 10 mg/kg, sc administered 15 mins before acetic acid challenge. It is filed as functional. Conditions: route subcutaneous. In outline:
as §1

For test [13], the system named is Mus musculus. The test is described as follows: Ratio of ED50 for acetic acid-induced writhing in po dosed mouse to ED50 for acetic acid-induced writhing in sc dosed mouse. The format is functional. In outline:
as §1

Activity calls are given as the source filed them. The calls are words filed in the database; no cut-off is given here.

The source of these data is ChEMBL document CHEMBL1142487, “Design, synthesis, and structure-activity relationship of novel opioid kappa-agonists” (Bioorg Med Chem, 2008).

One may read the ED50 as the dose at which the effect has come halfway, by size or by number of responders. The term inhibition denotes the relative decrease from the control value, in per cent. The term IC50 denotes the point on the concentration scale where inhibition reaches its midpoint. As a reminder, the inhibition in vivo is the relative decrease from the control value, in per cent.

On to `CN(C(=O)/C=C/c1ccoc1)[C@@H]1CC[C@@]2(O)[C@H]3Cc4ccc(O)c5c4[C@@]2(CCN3CC2CC2)[C@H]1O5.Cl` [NALFURAFINE HYDROCHLORIDE], for which the result with Mus musculus [1] was inactive. In the test on Mus musculus [2], the ED50 was found to be 0.032 mg/kg. Further, the outcome in the test with Mus musculus [3], with Mus musculus [4] and with Mus musculus [5] was Active.
For `CCCCCCS[C@@H]1CC[C@@]2(O)[C@H]3Cc4ccc(O)c5c4[C@@]2(CCN3CC2CC2)[C@H]1O5`, in [6], the inhibition was 38%. Besides, the ED50 with Mus musculus [7] was 15.8 mg/kg.
As for `CCCCCC(=O)N[C@@H]1CC[C@@]2(O)[C@H]3Cc4ccc(O)c5c4[C@@]2(CCN3CC2CC2)[C@H]1O5`, the Ke in test [8] was 4.4 nM; in test [9] it was 2.3 nM; in test [10], 0.26 nM. Also, the IC50 in test [11] was 25 nM. Moreover, the inhibition in vivo at 10 mg/kg in the test on Mus musculus [12] was 25%.
With `COc1cccc(/C=C/C(=O)N(C)[C@@H]2CC[C@@]3(O)[C@H]4Cc5ccc(O)c6c5[C@@]3(CCN4CC3CC3)[C@H]2O6)c1`, the Ke in test [8] turned out to be 60.9 nM; in test [9], 96.4 nM; in test [10] it was 1.6 nM. For the same compound, in test [11], the IC50 came to 0.75 nM. The ED50 with Mus musculus [7] came out at 0.0011 mg/kg; with Mus musculus [2] it was 0.0048 mg/kg. Besides, the “Ratio ED50” value in the test on Mus musculus [13] came out at 4.4. Moreover, in the test with Mus musculus [3], the outcome was Active.
